697 NFkB inh = lowers PMA/ionomycin-induced NF-kB signal in 697 B cells | inhibition, % at 4 µM | 330,000 compounds, 0.33% hits | AID 435022 | 697 B-cell NF-kB luciferase reporter, 16 h; in the data active = inhibition above about 35%
Jurkat NFkB inh = inhibitors of the PMA/ionomycin-induced NF-kB reporter in Jurkat cells; PMA/ionomycin-induced NF-kB luciferase reporter, luminescence; inhibition, % at 4 µM; 330,000 compounds, 0.53% hits; in the data active = inhibition above about 50%
Gli-Sufu antag = Gli-Sufu pathway antagonism. Sufu-KO-LIGHT fibroblasts, Gli luciferase reporter luminescence. inhibition, % at 5 µM. 340,000 compounds, 0.74% hits. AID 588413;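 active = inhibition above about 55%, limit read from the data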;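 also: 0% = DMSO-treated cells and 100% = wells with medium but no cells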
TAG inh = inhibitors of triacylglycerol accumulation; H9c2 cells, Nile Red lipid (TAG) fluorescence; cells loaded with 200 µM oleic acid; 230,000 compounds, 0.66% hits; inhibition, % at 12.5 µM;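 active = pattern-corrected inhibition of lipid staining of at least 50% with the nuclear-stain viability signal not falling by more than 50%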;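 also: 0% = DMSO wells and 100% = triacsin C control wells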
hiPSC survival = hiPSC single-cell survival enhancement; ATPlite luminescence; 100% = ROCK inhibitor wells, 0% = DMSO; survival enhancement, % at 20 µM; 360,000 compounds, 0.044% hits; AID 602274; in the data active = survival enhancement above about 18%;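 also: cells exposed to compounds for 16 hours before the ATP read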
Lipid droplet = modulators of hepatic lipid droplet formation; AML12 mouse hepatocytes, oleate lipid droplets, BODIPY imaging; inhibition, % at 6.5 µM; 240,000 compounds, 0.4% hits; AID 1656;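 active = lipid droplet intensity inhibited by at least 50%, with more than 500 cells counted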
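Material: mouse AML12 hepatocyte cell line, fixed after treatment; Timing: compound with oleate, overnight; Technique: high-content imaging of BODIPY-stained droplets and DAPI nuclei; Probe or stimulus: oleate, 100 µM final; Dosing: compound at 6.5 µM only.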
Gli antag conf = confirmation of Gli-SUFU pathway antagonists; shares compounds with Gli-Sufu antag; Sufu-KO-LIGHT cells, Gli luciferase reporter, luminescence; inhibition, % at 5 µM; 2,500 compounds, 40% hits; AID 602428;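 active = mean inhibition at 5 µM reaching about 45%, limit read from the data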;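 also: plate controls were DMSO-treated cells for no effect and wells lacking cells for full effect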
SufuKO cytotox = counter-screen for Gli-SUFU antagonists: cytotoxicity; 2,500 compounds, 32% hits; cytotoxicity, % at 5 µM; shares compounds with Gli-Sufu antag; Sufu-KO-LIGHT cells cytotoxicity, ATP luminescence;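 active = mean cytotoxicity at 5 µM above about 25%, limit read from the data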;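 also: cells exposed to compound overnight for roughly 16 to 18 hours; plate controls were DMSO wells with cells for no effect and medium without cells for full effect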
Wnt3a cs = Wnt3a reporter inhibition counter-screen; 2,500 compounds, 20% hits; Wnt-LIGHT cells, Wnt3a-driven luciferase reporter, luminescence; AID 651995; shares compounds with Gli-Sufu antag; inhibition, % at 6.25 µM;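 active = mean inhibition above about 25%, limit read from the data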
Numbers without * were called inactive; / = no result shown. Sampled rows, rich in hits. Any-hit rate of the full collection: about 1.8%.

SMILES	697 NFkB inh	Jurkat NFkB inh	Gli-Sufu antag	TAG inh	hiPSC survival	Lipid droplet	Gli antag conf	SufuKO cytotox	Wnt3a cs
O=C(CC1C(=O)NCCN1C(=O)c1ccc([N+](=O)[O-])cc1)Nc1ccc(F)cc1 (stereo not drawn)	10.9	-12.5	-7.2	/	-0.3	-16.8	/	/	/
CC(C)(C)c1ccc(COc2ccsc2C(=O)O)cc1	-31.7	-0.6	3.2	4.2	2.3	7.1	/	/	/
CC(=O)NC(CCS(C)(=O)=O)C(=O)Nc1cc(C)ccc1C (stereo not drawn)	11.1	6.9	53.7	-3.2	2.5	-26.9	9.5	7.5	-10.7
COC(=O)C(C)Oc1cc(OC(C)C(=O)OC)c2c(-c3ccccc3)cc(=O)oc2c1 (stereo not drawn)	6.0	-5.7	37.0	/	1.2	-14.5	/	/	/
Cc1cccc(-n2ncc3c2CCCC3NC(=O)c2cccs2)c1C (stereo not drawn)	/	/	/	-11.8	-1.2	/	/	/	/
COc1ccc(NC(=O)C2Cc3c(-c4cccc(NC(C)=O)c4)ccnc3O2)cc1 (stereo not drawn)	/	/	/	29.8	0.1	/	/	/	/
Cc1cc(C(=O)COc2ccccc2C(N)=O)c(C)n1CC1CCCO1 (stereo not drawn)	24.6	44.7	57.6*	-5.6	-0.6	4.7	55.8*	37.3*	21.0
COc1cccc(-c2nc(NC(C)C)c3ccccc3n2)c1O	28.7	-4.4	10.6	/	-1.1	/	/	/	/
COc1cc(CNCc2ccccn2)ccc1OCC(=O)NC1CCCCC1	2.4	4.2	68.0*	/	5.4	-1.8	9.4	-11.8	-6.5
COC(=O)CNC(=O)CNC(=O)c1nn(-c2ccc(OC)c(OC)c2)c(=O)c2ccccc12	7.6	-5.3	52.4	/	2.3	-0.2	9.8	-4.3	10.5
Cc1cccc(C(=O)N(C(=O)c2cccc(C)c2)N(C)C)c1	/	/	8.1	11.8	-0.7	/	/	/	/
CCNC(=O)Nc1cc(S(=O)(=O)Nc2ccc(OC)cc2)ccc1N1CCOCC1	-15.0	23.7	61.1*	-50.1	-0.1	/	61.0*	46.1*	24.2
CCCC(=O)Nc1c(C(=O)OCC)[nH]c2ccccc12	-7.6	-15.5	75.4*	6.5	-0.8	-1.0	14.8	17.1	-49.3
CCN(CC)C(=O)c1oc2ccc(S(=O)(=O)N3CC(C)CC(C)C3)cc2c1C (stereo not drawn)	-8.9	32.2	63.0*	/	0.2	-103.2	62.3*	22.9	43.8*
C=CCNC(=O)c1ccc(CN2CCC(Cc3ccccc3)CC2)cc1	-2.6	18.7	55.9*	/	0.7	-1.4	16.2	18.1	-5.9
CCN1CCN(C(=O)c2cc(COc3ccc4ncccc4c3)on2)CC1	-34.4	26.5	30.5	-42.9	0.6	-20.7	/	/	/
N#CCN(C(=O)COC(=O)CCCNC(=O)c1ccc(Cl)cc1)c1ccccc1	14.2	8.6	-8.1	-5.5	-1.0	/	/	/	/
CC(=O)c1ccc(-n2cc(-c3ccc(C(C)(C)C)cc3)[n+]3c2SCCC3)cc1	-39.3	10.5	73.4*	-16.2	-0.9	3.2	64.8*	22.4	-50.5
COc1ccc(CCNC(=O)CN2C(=O)NC3(CCOc4ccccc43)C2=O)cc1 (stereo not drawn)	10.9	13.8	-8.8	-0.9	-0.3	/	/	/	/
CC1CCCCC1NC(=O)c1cc(S(=O)(=O)N2CCCCC2)ccc1N1CCOCC1 (stereo not drawn)	9.7	-1.9	2.6	4.1	0.0	/	/	/	/
Clc1cccc(Nc2ncnc3ccc(Br)cc23)c1	-30.0	7.8	61.6*	/	0.9	/	20.0	2.4	10.8
O=C(c1cccc(S(=O)(=O)N2CCN(c3ccccc3)CC2)c1)N1CCCC(C(F)(F)F)C1 (stereo not drawn)	-38.0	20.5	55.0	-40.6	0.0	/	56.7*	15.4	-4.8
Cc1ccc(S(=O)(=O)N2CCN(S(C)(=O)=O)C2C)cc1 (stereo not drawn)	6.3	7.0	1.7	5.8	-0.4	/	/	/	/
Cc1ccc2c(c1)N(CCC(=O)NCc1ccccn1)C(=O)CO2	13.8	-0.2	52.7	/	2.0	17.4	8.5	-0.1	5.3
COc1ccccc1-c1cc2nc(C)c(CCC(=O)NCc3ccco3)c(C)n2n1	32.9	9.1	12.3	-1.7	0.1	-12.7	/	/	/
SMILES	697 NFkB inh	Jurkat NFkB inh	Gli-Sufu antag	TAG inh	hiPSC survival	Lipid droplet	Gli antag conf	SufuKO cytotox	Wnt3a cs
COCCN1C=C(C(=O)OC)C(c2ccccc2C(F)(F)F)C(C(=O)OC)=C1	-15.1	10.2	21.1	9.7	3.2	/	/	/	/
CC(C)CCNC(=O)C1CCCN(S(=O)(=O)c2ccc3c(c2)CC(C)N3C(=O)C2CC2)C1 (stereo not drawn)	13.5	-12.0	56.6*	/	-0.1	1.2	31.9	3.9	-30.8
CC1CCN(c2ccccc2NC(=S)NC(=O)c2ccc(-c3cccc([N+](=O)[O-])c3)o2)CC1	19.5	-2.7	79.3*	/	0.3	/	85.8*	32.4*	15.5
Clc1ccc(-c2cn(-c3ccccc3)c3[n+]2CCS3)cc1	-18.2	6.8	55.9*	-17.1	-1.7	3.0	56.5*	23.8	-12.3
COc1ccc(N2CC(C(=O)NCc3nnnn3-c3ccc(C)c(C)c3)CC2=O)cc1 (stereo not drawn)	-5.6	11.7	50.8	/	-0.5	0.4	17.6	-1.5	-8.8
O=c1c2ccccc2cnn1CCOc1ccccc1	-162.9	-28.3	59.1*	/	-2.3	-4.5	37.7	17.8	94.7*
CCOC(=O)[C@H]1[C@H]2COc3ccc(Cl)cc3[C@@H]2N2C(=O)c3cc(Br)ccc3NC(=O)[C@@]12C	15.6	5.9	0.9	12.7	-3.1	/	/	/	/
COC(=O)c1c(NC(=O)Cc2cccs2)sc2c1CCC(C)C2 (stereo not drawn)	-58.2	-51.8	-31.4	/	0.8	-10.4	/	/	/
S=C(NNc1ccnc2cc(Cl)ccc12)Nc1ccc(Cl)cc1Cl	-27.3	10.6	19.5	21.9	-0.3	4.3	/	/	/
CCOC(=O)C1=C(C)NC(C)=C(C(=O)OCC)C1C(=O)OCC(=O)NC1(C#N)CCCCC1	11.2	11.3	-2.1	-2.8	-0.1	/	/	/	/
COc1ccc(CCCC(=O)O)c(C)c1	5.0	-4.6	95.1*	11.2	-1.0	-10.0	19.9	-10.9	16.6
O=C(NCc1cccc(C(F)(F)F)c1)c1ccc2c(c1)OCO2	-46.2	-0.7	1.6	1.3	1.6	-9.5	/	/	/
Cc1cc(C(=O)CSc2nc3ccccc3c(=O)n2C)c(C)n1Cc1ccc2c(c1)OCO2	-14.6	37.2	73.3*	-64.7	-2.0	/	77.8*	37.9*	48.8*
CC(C)(C)[C@H]1COC(=O)[C@H](NC(=O)OCC2c3ccccc3-c3ccccc32)C/C=C\C[C@@H](CC(=O)N[C@@H](CO)Cc2ccccc2)C(=O)N1	-1.0	12.9	57.1*	-15.9	0.9	/	50.6*	20.0	-31.6
Nc1ccc(Cn2ccc3c4c(N)nc(N)nc4ccc32)cc1	/	/	60.9*	-41.2	-3.9	/	57.9*	17.1	40.6*
CCO[C@H]1OC(C(=O)N2CCN(Cc3ccc4c(c3)OCO4)CC2)=C[C@@H](C)[C@@H]1CCCO	-18.2	-0.7	16.2	2.1	1.9	-30.5	/	/	/
COC(=O)c1ccccc1NC(=O)Nc1cc(C)ccn1	-10.9	-3.1	-9.3	/	-1.2	2.4	/	/	/

Assay outcomes deposited in PubChem by Sanford-Burnham Center for Chemical Genomics.
